Most compounds without a hit are left out; they make up all but 2.5% or so of the library.
SENP8 block-1: blocks human SENP8 cleavage of Nedd8 substrate; AID 602440; hit rate 0.64% among 360,000; inhibition, % at 20 µM; Q96LD8; recombinant SENP8, Nedd8 substrate fluorescence; in the data active = inhibition mostly above about 40%, no sharp cut-off; inactive = mostly below about 27%
Target sequence (Q96LD8 whole entry, looked up): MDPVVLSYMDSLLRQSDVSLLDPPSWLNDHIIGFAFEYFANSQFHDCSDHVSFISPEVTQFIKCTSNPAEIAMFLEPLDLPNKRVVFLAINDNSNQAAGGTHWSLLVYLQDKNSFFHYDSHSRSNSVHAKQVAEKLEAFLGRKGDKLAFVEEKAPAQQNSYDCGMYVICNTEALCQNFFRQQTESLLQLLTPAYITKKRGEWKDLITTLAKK
SENP1 FRET inh: blocks the human SENP1 SUMO protease catalytic domain; Q9P0U3; recombinant SENP1 catalytic domain, CyPet-SUMO1-YPet FRET cleavage; inhibition, % at 10 µM; hit rate 0.21% among 360,000; AID 624204;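 active = inhibition at least 30% at 10 µM, raw YFP signal under a set limit, fluorescence ratio 0.5 to 1.5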
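Controls: no-enzyme wells low, DMSO-plus-enzyme wells high control. Test system: human recombinant His6-tagged SENP1 catalytic domain enzyme. Reagent: SFCypet-SUMO1-SFYpet FRET protein substrate, 25 nM final. Doses: one dose per compound, 10 µM, 0.5% DMSO. Detection: FRET, CFP and YFP emission. Timing: 50 min reaction at room temperature.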
SENP6 block: SENP6 protease inhibition; Q9GZR1; Recombinant SENP6 catalytic domain, aminoluciferin luminescence; inhibition, % at 10 µM; hit rate 1.8% among 330,000; AID 2599;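 active = inhibition above about 50% at the single tested dose, limit read from the data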
SENP8 block-2: SENP8 protease inhibition; inhibition, % at 10 µM; AID 2540; purified SENP8, Z-RLRGG-aminoluciferin cleavage, luminescence; hit rate 1.2% among 330,000; Q96LD8; in the data active = inhibition above about 50%
SENP7 block: inhibitors of human SENP7 protease. Q9BQF6. recombinant SENP7, Z-RLRGG-aminoluciferin luminescence, 40 min. inhibition, % at 5 µM. hit rate 1.5% among 330,000;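 active = inhibition above about 50% at the single test dose, limit read from the data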
Target sequence (Q9BQF6 706-1050 limits assumed): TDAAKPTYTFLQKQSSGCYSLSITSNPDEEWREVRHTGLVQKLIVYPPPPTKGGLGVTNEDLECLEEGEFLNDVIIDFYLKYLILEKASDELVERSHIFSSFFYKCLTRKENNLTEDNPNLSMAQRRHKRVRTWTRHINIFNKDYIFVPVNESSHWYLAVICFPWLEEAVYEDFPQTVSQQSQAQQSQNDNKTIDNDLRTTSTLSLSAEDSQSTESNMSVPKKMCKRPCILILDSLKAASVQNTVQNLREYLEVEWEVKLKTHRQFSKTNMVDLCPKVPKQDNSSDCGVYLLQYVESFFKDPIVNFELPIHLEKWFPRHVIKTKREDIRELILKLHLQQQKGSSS
Of the large screens only hits and unclear results are named; the others gave an inactive call.

COCC(=O)OC1CCn2c1nc1c2C(=O)C(C)=C(NC(C)=O)C1=O (stereo unspecified)	SENP8 block-1 96 (no result: SENP6 block, SENP8 block-2, SENP7 block)
O=[N+]([O-])c1ccc(N=Nc2c(O)[nH]c3ccc(F)cc23)cc1	SENP1 FRET inh 49
NS(=O)(=O)c1ccc(CNC(=O)c2sccc2-c2ccccc2)cc1	none
Oc1ccc(/C=N/N(Cc2ccccc2)c2ccccc2)c(O)c1O	SENP8 block-1 56 (no result: SENP6 block, SENP8 block-2, SENP7 block)
CCOC(=O)C1CCCN(C2=C(NS(=O)(=O)c3ccc(Br)cc3)C(=O)c3ccccc3C2=O)C1 (stereo unspecified)	SENP8 block-1 58
O=C(CCSc1ccc(F)cc1)NNC(=O)c1ccccc1Cl	none
Oc1ccccc1/C=N/Nc1cc(N2CCCC2)nc(N2CCCC2)n1	SENP8 block-1 58
Oc1ccc2ccccc2c1C=NCc1ccccc1	SENP6 block 60
Cc1c2cc(O)c(=O)cc-2oc2cc(O)c(O)cc12	none
Cc1ccc2nc(-c3cc(-c4ccccc4)no3)cn2c1	SENP7 block 90
FC(F)(F)c1ccccc1NC(=S)Nc1cccc2cnccc12	none (no result: SENP6 block, SENP8 block-2, SENP7 block)
Cc1nc(N2CCOCC2)[nH]c(=O)c1[N+](=O)[O-]	none
COc1cc([C@H]2OC[C@H]3[C@@H]2CO[C@@H]3c2ccc(O[C@H]3O[C@H](CO)[C@@H](O)[C@H](O)[C@H]3O)c(OC)c2)ccc1O[C@@H]1O[C@H](CO)[C@@H](O)[C@H](O)[C@H]1O	none
Cc1ccc(N=Nc2c(C)[nH]n(C(N)=S)c2=O)cc1	SENP6 block 79, SENP8 block-2 74, SENP7 block 63
CC(C)(C)c1cc(NC(=O)c2cccs2)no1	SENP6 block 89, SENP8 block-2 88, SENP7 block 95
O=c1cc(-c2ccccc2)oc2cc(O)c(O)c(O)c12	none
O=C(c1cc([N+](=O)[O-])ccc1N1CCCCC1)N1CCCCC1	none
CC(/C=C1\SC(=S)N(NC(=O)c2ccc(C)cc2)C1=O)=C\c1ccccc1	SENP8 block-1 40
COc1ccc(CCC(=O)N(C)CC(=O)Nc2ccc(Cl)c(C(F)(F)F)c2)cc1	none
Cc1ccc(NC(=O)c2ccc(NCCN)c([N+](=O)[O-])c2)cc1	none
Cc1cc2c(=Cc3ccc(N(C)C)cc3)c3ccccc3n2[n+]1C	SENP8 block-1 43, SENP1 FRET inh 41 (no result: SENP6 block, SENP8 block-2, SENP7 block)
Cc1ccccc1CSCC(=O)N/N=C/c1cccs1	SENP8 block-1 43
CC1=NN(c2nc(-c3ccc(C)cc3)cs2)C(=O)C1N=Nc1cccc(O)c1 (stereo unspecified)	SENP8 block-1 35.8
CC1(C)Nc2ccc(O)cc2-c2c1ssc2=S	SENP8 block-1 67.1
Cc1cc(C)n2nc(SCC(=O)N3CCCC(C)C3)nc2n1 (stereo unspecified)	none
CCNC(=S)NS(=O)(=O)c1ccccc1	SENP8 block-1 42
CCOc1ccc(NC(=O)c2cc3ccccc3cc2O)cc1	SENP7 block 68
CCOC(=O)c1cc2c(=Cc3ccc(N(C)C)cc3)c3ccccc3n2[n+]1C	SENP8 block-1 91 (no result: SENP6 block, SENP8 block-2, SENP7 block)
CN(C)C(/C=C/Nc1ccc(C#N)cc1)=C(C#N)C#N	SENP7 block 100
CCOc1cc(/C=N/NC(N)=O)cc(Br)c1OCc1ccccc1F	none
CCOC(=O)C1CCCN(C(=O)c2cc(C#N)cs2)CC1 (stereo unspecified)	none (no result: SENP6 block, SENP8 block-2, SENP7 block)
COc1cc(OC)c(-c2c3cc(O)c(=O)cc-3oc3cc(O)c(O)cc23)cc1OC	SENP1 FRET inh 88
CCOC(=O)N1CCN(C2=C(NS(=O)(=O)c3ccc(NC(C)=O)cc3)C(=O)c3ccccc3C2=O)CC1	SENP8 block-1 73
COc1ccc(-c2nc3ccccc3nc2-c2ccc(OC)cc2)cc1	none
Oc1ccc(C2=CSC3=NCCN23)cc1O	none
CCN(CC)CCNc1ncnc2c1[nH]c1ccc(OC)cc12	none (no result: SENP8 block-1, SENP1 FRET inh)
C[C@@H]1CN([C@@H](C)CO)C(=O)CCCn2nncc2CO[C@@H]1CN(C)S(=O)(=O)c1ccc2c(c1)OCCCO2	none (no result: SENP6 block, SENP8 block-2, SENP7 block)
O=C(/C=C/c1ccc2c(c1)OCO2)Nc1nc(-c2ccc(F)cc2F)cs1	none (no result: SENP8 block-1, SENP1 FRET inh)
CCOC(=O)[C@H]1[C@H]2COc3ccccc3[C@@H]2N2C(=O)CN(Cc3ccc(C)cc3)C(=O)[C@@]12C	SENP1 FRET inh 33.8
Cc1ccc(S(=O)(=O)Nc2cc3c4c(c2)CCN4C(=O)CC3)cc1	none
Cc1ccc(F)c(Oc2cc(NN3CCCCC3)c([N+](=O)[O-])cc2[N+](=O)[O-])c1	none
COc1cc(/C=C2/C(=O)NN(c3cccc(C)c3)C2=O)cc([N+](=O)[O-])c1O	SENP8 block-1 48.4
O=C(O)c1cccc(NC(=O)c2ccc3c(c2)C(=O)N(Cc2ccco2)C3=O)c1	SENP6 block 89, SENP8 block-2 84, SENP7 block 88
N=c1oc2ccc(Cl)cc2cc1C(=O)Nc1ccc(F)cc1	none
O=C(CSc1nnc(NC(=O)c2ccccc2Cl)s1)Nc1ccc2c(c1)oc1ccccc12	SENP7 block 82 (no result: SENP8 block-1, SENP1 FRET inh)
COc1ccc(-c2cc3nc4n(c(=O)c3s2)CCCCC4)cc1	none
O=C1CCCC/C1=C\Nc1ccc(C(=O)O)c(O)c1	SENP6 block 62
Oc1cccc2ccc(/C=C/c3cccs3)nc12	SENP6 block 96, SENP8 block-2 88, SENP7 block 95
Oc1ccc2c(c1)OCC1(O)Cc3cc(O)c(O)cc3C21 (stereo unspecified)	SENP1 FRET inh 30.9 (no result: SENP6 block, SENP8 block-2, SENP7 block)
O=C1O/C(=C/c2ccccc2)c2ccccc21	SENP6 block 59
O=C1C=C(c2cccc(Cl)c2)C[C@@H](c2ccc3c(c2)OCO3)C1	none
COc1cc([N+](=O)[O-])cc(/C=N/NC(=O)C(C)Nc2ccccc2C)c1O (stereo unspecified)	SENP8 block-1 41
N=c1oc2cc(O)ccc2cc1C(=O)Nc1ccccn1	none (no result: SENP8 block-1, SENP1 FRET inh)
COC(=O)C[C@@H]1OC[C@H](Cc2ccccc2)N1S(=O)(=O)c1ccc(C)cc1	none (no result: SENP6 block, SENP8 block-2, SENP7 block)
Oc1ccc(/C=N/Nc2cc(N3CCOCC3)nc(N3CCOCC3)n2)cc1O	none
O=[N+]([O-])c1ccc(CSc2nc3ccccc3[nH]2)cc1	SENP6 block 58, SENP7 block 61
Cc1cc(SCC(=O)NCC2CCCO2)nc2ccccc12 (stereo unspecified)	SENP1 FRET inh 57
CC(=O)Oc1ccc2occ(-c3ccccc3)c2c1	none
COCCN1C(=O)/C(=C/c2ccc(N3CCCC3)cc2)SC1=S	SENP8 block-1 44
Clc1ccccc1-c1nnc(-c2cccnc2)o1	none
COc1cc(S(=O)(=O)Nc2ccc(C)cc2)ccc1N=Cc1c(C)[nH]n(-c2ccccc2)c1=O	SENP8 block-1 46
COc1ccc(C=NNc2nc3ccccc3s2)cc1	none (no result: SENP6 block, SENP8 block-2, SENP7 block)
COc1ccc(NC(C)C(=O)N/N=C/c2ccccc2OCc2ccc(Br)cc2)cc1 (stereo unspecified)	none
Cc1ccccc1S(=O)(=O)NC(=O)C1(C)CCN1C(=O)Cc1ccc(C(C)(C)C)cc1 (stereo unspecified)	none (no result: SENP6 block, SENP8 block-2, SENP7 block)
Brc1ccc(N=Nc2ccc3ccccc3n2)cc1	SENP6 block 97, SENP8 block-2 96, SENP7 block 100
Cc1ccc(-c2ccc(=O)n(Cc3cccc(Br)c3)n2)cc1	none

Screens from PubChem BioAssay.
